Results reported in ChEMBL document CHEMBL1158412, “Novel pyridopyrimidine derivatives as inhibitors of stable toxin a (STa) induced cGMP synthesis” (Bioorg Med Chem Lett, 2009).

Test system: T84
Assay: Inhibition of Escherichia coli heat stable toxin A-stimulated cGMP accumulation in human T84 cells at 50 uM pretreated 10 mins before 250 nM toxin challenge measured after 10 mins of induction by ELISA
Type: cell-based
Procedure, shortened: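 T84 cells preincubated 10 min with test compound, then left unstimulated (basal) or stimulated with 250 nM STa for 10 min; cGMP extracted and quantified by ELISA. Each plate included a vehicle control, and percent inhibition was calculated per plate.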

First: Cn1c2c(c(=O)n(C)c1=O)C(c1ccc(O)c(O)c1)C1=C(N2)c2ccccc2C1=O (centres undefined)
Second: COc1cc(C2C3=C(Nc4c2c(=O)n(C)c(=O)n4C)c2ccccc2C3=O)ccc1O (centres undefined)
The inhibition of the first is lower: 26% for the first, 29% for the second.

First: Cn1c2c(c(=O)[nH]c1=O)C(c1cc(F)cc(C(F)(F)F)c1)C1=C(N2)c2ccccc2C1=O (centres undefined)
Second: Cn1c2c(c(=O)[nH]c1=O)C(c1cc(C(F)(F)F)cc(C(F)(F)F)c1)C1=C(N2)c2ccccc2C1=O (centres undefined)
The inhibition of the first is lower: -6% for the first, 19% for the second.

Going from CC1=C(C(=O)Nc2ccccc2)C(c2cc(C(F)(F)F)cc(C(F)(F)F)c2)c2c(n(C)c(=O)n(C)c2=O)N1 (centres undefined) to CC1=C(C(N)=O)C(c2cc(C(F)(F)F)cc(C(F)(F)F)c2)c2c(n(C)c(=O)n(C)c2=O)N1 (centres undefined), the inhibition falls from 22% to 8%.

Going from Cn1c2c(c(=O)n(C)c1=O)C(c1cccc(F)c1)C1=C(N2)c2ccccc2C1=O (centres undefined) to Cn1c2c(c(=O)n(C)c1=O)C(c1cccc(Br)c1)C1=C(N2)c2ccccc2C1=O (centres undefined), the inhibition rises from 63% to 86%.

First: CC(C)C(=O)N1C2=C(C(=O)c3ccccc32)C(c2ccc(Cl)cc2)c2c1n(C)c(=O)n(C)c2=O (centres undefined)
Second: Cn1c2c(c(=O)n(C)c1=O)C(c1ccccc1)C1=C(N2)c2ccccc2C1=O (centres undefined)
The inhibition of the first is higher: 22% for the first, 7% for the second.

Compared with Cn1c2c(c(=O)n(C)c1=O)C(c1cccc(C#N)c1)C1=C(N2)c2ccccc2C1=O (centres undefined), Cn1c2c(c(=O)n(C)c1=O)C(c1cccc(C(F)(F)F)c1)C1=C(N2)c2ccccc2C1=O (centres undefined) is higher in inhibition: 23% for the first, 73% for the second.

Compared with Cn1c2c(c(=O)n(C)c1=O)C(c1cccc(C(F)(F)F)c1F)C1=C(N2)c2ccccc2C1=O (centres undefined), Cn1c2c(c(=O)n(C)c1=O)C(c1ccc(F)c(F)c1F)C1=C(N2)c2ccccc2C1=O (centres undefined) is lower in inhibition: 80% for the first, 62% for the second.

Compared with Cn1c2c(c(=O)n(C)c1=O)C(c1cc(F)cc(F)c1)C1=C(N2)c2ccccc2C1=O (centres undefined), Cn1c2c(c(=O)n(C)c1=O)C(c1cc(F)cc(C(F)(F)F)c1)C1=C(N2)c2ccccc2C1=O (centres undefined) is higher in inhibition: 63% for the first, 93% for the second.

First: Cn1c2c(c(=O)n(C)c1=O)C(c1ccc(F)c(F)c1F)C1=C(CC(c3ccco3)CC1=O)N2 (centres undefined)
Second: Cn1c2c(c(=O)n(C)c1=O)C(c1cccc(Br)c1)C1=C(CC(c3ccco3)CC1=O)N2 (centres undefined)
The inhibition of the first is lower: -3% for the first, 2% for the second.

Compared with CC1=C(C(=O)Nc2nccs2)C(c2cccc(Br)c2)c2c(n(C)c(=O)n(C)c2=O)N1 (centres undefined), Cn1c2c(c(=O)n(C)c1=O)C(c1cccc(Br)c1)C1=C(CCC1=O)N2 (centres undefined) is higher in inhibition: 11% for the first, 56% for the second.

Compared with Cn1c2c(c(=O)[nH]c1=O)C(c1cccc(Br)c1)C1=C(N2)c2ccccc2C1=O (centres undefined), Cn1c2c(c(=O)n(C)c1=O)C(c1cc(F)cc(F)c1F)C1=C(N2)c2ccccc2C1=O (centres undefined) is higher in inhibition: 1% for the first, 42% for the second.

Going from Cn1c(=O)c2c(-c3cccc(Br)c3)c3c(nc2n(C)c1=O)-c1ccccc1C3=O to Cn1c2c(c(=O)n(C)c1=O)C(c1cc(C(F)(F)F)cc(C(F)(F)F)c1)C1=C(N2)c2ccccc2C1=O (centres undefined), the inhibition rises from 2% to 93%.

First: O=C1C2=C(Nc3[nH]nc(-c4ccsc4)c3C2c2cc(C(F)(F)F)cc(C(F)(F)F)c2)c2ccccc21 (centres undefined)
Second: O=C1C2=C(Nc3[nH]c(=O)[nH]c(=O)c3C2c2cc(C(F)(F)F)cc(C(F)(F)F)c2)c2ccccc21 (centres undefined)
The inhibition of the first is lower: -2% for the first, 56% for the second.

Test system: not listed separately
Assay: Inhibition of Escherichia coli heat stable toxin A-stimulated cGMP accumulation in human T84 cells pretreated 10 mins before 1 nM toxin challenge measured after 10 mins of induction by ELISA
Type: cell-based

First: Cn1c2c(c(=O)n(C)c1=O)C(c1cccc(Br)c1)C1=C(N2)c2ccccc2C1=O (centres undefined)
Second: Cn1c2c(c(=O)n(C)c1=O)C(c1cc(F)cc(C(F)(F)F)c1)C1=C(N2)c2ccccc2C1=O (centres undefined)
The IC50 of the first is 2.8-fold higher: 9.6 µM for the first, 3.4 µM for the second. The second is the more potent here.

Cn1c2c(c(=O)n(C)c1=O)C(c1cc(C(F)(F)F)cc(C(F)(F)F)c1)C1=C(N2)c2ccccc2C1=O (centres undefined) showed an IC50 of 2.5 µM.
